Data published in article PMC12410913 (Small (Weinheim an Der Bergstrasse, Germany), 2025).
Entries after “also recorded” stand apart in the source; their conditions may differ.

How the values were obtained:
S. aureus ATCC 29 737 = assay: Field-emission SEM of nanonet morphology; format: cell-based; details: 40 µM peptide (100 µM E-E13 ASYM), 2 h, MHB, 37 °C
Outline: (§1)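 Mid‑log bacteria were diluted in MHB to OD600 0.07, then given test peptide and shaken at 120 rpm. They were pelleted at 6000 g for 6 min, PBS‑washed three times, and fixed overnight at 4 °C in 2.5% glutaraldehyde. Cells were adhered to poly‑L‑lysine coverslips, post‑fixed with 1% OsO4 for 30 min, ethanol‑dehydrated and gold‑coated. Imaging was at 15 000×, with ≥3 fields per sample. Coverage and extensiveness were scored high/moderate/low.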

E. coli ATCC 25 922 = assay: Field-emission SEM of nanonet morphology; format: cell-based; details: 40 µM peptide (100 µM E-E13 ASYM), 2 h, MHB, 37 °C
Outline: as §1

BODIPY-Cadaverine = format: binding, E. coli O111:B4 (LPS), S. aureus (LTA); details: LPS/LTA-BC complexes in 1× PBS pH 7.4, 37 °C, 30 minutes
Outline: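 LPS (E. coli O111:B4) or LTA (S. aureus) at 50 µg mL−1 was premixed with 5 µM BODIPY‑cadaverine in 1× PBS pH 7.4 for 30 min at room temperature in the dark. The premix was added 1:1 to two‑fold serial peptide dilutions in PBS, with polymyxin B as control, and shaken at 120 rpm. Fluorescence was read at ex 580/em 620 nm. Occupancy factor and % BC displaced came from sample fluorescence scaled between highest and lowest signals.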

[1] = K114 fluorescence fibrillation assay with LPS or LTA; format: physicochemical, E. coli O111:B4 (LPS), S. aureus (LTA); details: 20 µM peptide, 37 °C
Outline: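 A 10 mM DMSO stock of K114 was diluted to 250 µM in water and mixed at once with test peptide plus LPS (E. coli O111:B4) or LTA (S. aureus), with shaking at 120 rpm. K114 fluorescence (ex 360/em 550 nm) was read at 0.5, 1 and 2 h. Results were given as % increase in signal, with a non‑fibrillating control peptide as baseline. Three repeats, mean ± SE.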

[2] = K114 fluorescence fibrillation assay in PBS alone; format: physicochemical; details: 20 µM peptide, 1× PBS pH 7.4, 37 °C, 30 minutes
Outline: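 K114 was dissolved in DMSO at 10 mM and diluted to 250 µM in water. It was mixed at once with test peptide in 1× PBS pH 7.4 without LPS or LTA and shaken at 120 rpm. Fluorescence was read at ex 360/em 550 nm at 0.5, 1.0 and 2.0 h. Fibrillation was judged by signal above a non‑fibrillating control peptide.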

Fibrillation (K114 fluorescence signal) in response to LPS ([1]; 5 µg mL−1 LPS)	Fibrillation (K114 fluorescence signal) upon LTA binding ([1]; 5 µg mL−1 LTA)	Sequence	Nanonet morphology (surface coverage, extensiveness) on S. aureus (S. aureus ATCC 29 737)	Nanonet morphology (surface coverage, extensiveness) on E. coli (E. coli ATCC 25 922)	Binding to bacterial PAMPs (BC displaced from LPS or LTA) (BODIPY-Cadaverine)	Fibrillation (K114 fluorescence) in PBS alone [2]
		EVRIKLTAKIEVR [E‐E13 ^ASYM]	minimal membrane contact and low surface coverage	minimal membrane contact and low surface coverage	significantly reduced binding to bacterial PAMPs	
		KFRFKLTAKFRFK [diF‐F13]	formed nanonets similar to F‐F15 and BTT1‐3A	tighter interweaving of nanofibers on the surface of E. coli		
lower fibrillation in response to LPS	higher in fibrillation upon LTA binding	KFRVKLTAKVRFK [F‐F13]	slightly increased surface coverage on S. aureus but with less extensive nanonets	loosely trap E. coli with moderate surface coverage		
		KLKLKLTAKLKLK [btt1‐3A13]	random aggregated structures	less extensive nanonets with low surface coverage		
		LKFRFKLTAKFRFKL [diF‐F15]				spontaneously fibrillated in PBS; also recorded: significantly increased the K114 fluorescence signal, even in PBS alone
		LKFRVKLTAKVRFKL [F‐F15]	extensive nanonets with moderate surface coverage	extensive nanonets with moderate surface coverage		
